Reference: ChEMBL document CHEMBL1132689, “New tetracyclic analogues of photochemotherapeutic drugs 5-MOP and 8-MOP: synthesis, DNA interaction, and antiproliferative activity” (J Med Chem, 1999)
The source made the active and inactive calls. The rule behind the calls is not given here.

Key:
HL-60 [1] = assay: The compound was tested in vitro for growth inhibition against HL-60(human promyelocytic leukemia) cell line in the dark; format: functional, cell-based
Cavia porcellus [2] = organism: Cavia porcellus; assay: The compound was tested for photo antiproliferative activity and ability to induce erythema on guinea pig skin; --- = absent; format: functional, organism-based
Method in brief: (§1)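 Depilated albino guinea pigs (outbred Dunkin-Hartley) given topical ethanol solution on skin, new compounds up to 50 μg cm-2, 5-MOP and 8-MOP at 10 μg cm-2; kept dark 45 min, then treated skin irradiated with 20 kJ m-2 UVA (lamps emitting over 90% at 365 nm); erythema scored after 48 h.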

HeLa [3] = assay: The compound was tested in vitro for growth inhibition against HeLa(human cervix adenocarcinoma) cell line in the presence of UVA(ultra violet A irradiated); format: functional, cell-based; conditions: light or radiation study
Method in brief: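 HeLa (F-12 with 10% heat-inactivated FCS) seeded 10^5/well for 24 h; medium changed to phenol red-free DMEM with test agent, 1 h later irradiated with UVA 0.793 J cm-2 at 365 nm; drug medium removed, cells kept 24 h in complete F-12; trypan blue viability; IC50 as 50% cell-number reduction versus control.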

HeLa [4] = assay: The compound was tested in vitro for growth inhibition against HeLa(human cervix adenocarcinoma) cell line in the dark; format: functional, cell-based
HL-60 [5] = assay: The compound was tested in vitro for growth inhibition against HL-60(human promyelocytic leukemia) cell line in the presence of UVA(ultra violet A irradiated); format: functional, cell-based; conditions: HL-60, light or radiation study
Cavia porcellus [6] = assay: The compound was tested for photo antiproliferative activity and ability to induce erythema on guinea pig skin; +++ = strong (without edema); format: functional, organism-based; method in brief: as §1
Cavia porcellus [7] = organism: Cavia porcellus; assay: The compound was tested for photo antiproliferative activity and ability to induce erythema on guinea pig skin; +-- = mild; format: functional, organism-based; method in brief: as §1

SMILES	IC50 (HL-60 [1]) [µM]	Formation of erythema (Cavia porcellus [2])	IC50 (HeLa [3]) [µM]	IC50 (HeLa [4]) [µM]	IC50 (HL-60 [5]) [µM]	Formation of erythema (Cavia porcellus [6])	Formation of erythema (Cavia porcellus [7])
Cc1cc(=O)oc2c(OCCCN(C)C)c3oc4ccccc4c3cc12	4.2	inactive	0.08	9.6	0.6		
COc1c2c(C)cc(=O)oc2cc2oc3ccccc3c12	> 20	inactive	> 20	> 20	4.5		
Cc1cc(=O)oc2c(OCCCN(C)C)c3oc4c(c3cc12)CCCC4	12.4		1.2	> 20	0.6	strong (without edema)	
Cc1cc(=O)oc2c(O)c3oc4c(c3cc12)CCCC4	> 20	inactive	> 20	> 20	> 20		
Cc1cc(=O)oc2cc3oc4ccccc4c3c(O)c12	> 20	inactive	> 20	> 20	> 20		
Cc1cc(=O)oc2cc3oc4ccccc4c3c(OCCCN(C)C)c12	9.2	inactive	2.8	> 20	0.73		
Cc1cc(=O)oc2cc3oc4c(c3c(O)c12)CCCC4	> 20	inactive	> 20	> 20	7.3		
COc1c2occc2cc2ccc(=O)oc12 [METHOXSALEN]	> 20		10	> 20	5.4	Active	
COc1c2ccoc2cc2oc(=O)ccc12 [BERGAPTEN]	> 20		16.3	> 20	3.35	Active	
Cc1cc(=O)oc2c(O)c3oc4ccccc4c3cc12	> 20	inactive	> 20	> 20	> 20		
COc1c2c(C)cc(=O)oc2cc2oc3c(c12)CCCC3	> 20	inactive	4.6	> 20	4.9		
COc1c2oc(=O)cc(C)c2cc2c3c(oc12)CCCC3	> 20	inactive	> 20	> 20	3.5		
COc1c2oc(=O)cc(C)c2cc2c1oc1ccccc12	> 20	inactive	> 20	> 20	6.4		
Cc1cc(=O)oc2cc3oc4c(c3c(OCCCN(C)C)c12)CCCC4	13.8		3.7	> 20	3.4		+--
